Measurements taken from ChEMBL document CHEMBL3091443, “Synthesis of novel 7-substituted pyrido[2',3':4,5]furo[3,2-d]pyrimidin-4-amines and their N-aryl analogues and evaluation of their inhibitory activity against Ser/Thr kinases” (Bioorg Med Chem Lett, 2013).

What was measured:
[1] = molecular target: Dual specificity tyrosine-phosphorylation-regulated kinase 1A (Rattus norvegicus, UniProt Q63470); assay: Inhibition of rat recombinant GST-tagged DYRK1A expressed in Escherichia coli using KKISGRLSPIMTEQ as substrate after 30 mins by scintillation counting analysis
Summary of the method: (§1)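 Compounds were screened first at 10 µM final; those giving under 50% inhibition were scored as IC50 >10 µM, and the rest were taken to IC50 determination (µM). Kinase activities were assayed in triplicate, with standard deviation of single data points typically below 10%. Assay procedures are cited to earlier reports.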

[2] = Inhibition of pig brain CK1delta/epsilon using RRKHAAIGpSAYSITA as substrate after 30 mins by scintillation counting analysis; design: species or system Sus scrofa; summary of the method: as §1
[3] = molecular target: Glycogen synthase kinase-3 (Sus scrofa, UniProt B2LUN4+I6LNT8); assay: Inhibition of pig brain GSK3alpha/beta using YRRAAVPPSPSLSRHSSPHQpSEDEEE as substrate after 30 mins by scintillation counting analysis
Summary of the method: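 Screened first at 10 μM final; compounds giving under 50% inhibition at that level were recorded as IC50 >10 μM. Kinase activity was assayed in triplicate, and IC50 values are reported in μM.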

[4] = molecular target: Dual specificity protein kinase CLK1 (Homo sapiens, UniProt P49759); assay: Inhibition of human recombinant GST-tagged CLK1 expressed in Escherichia coli using GRSRSRSRSRSR as substrate; summary of the method: as §1
Sequence of Dual specificity protein kinase CLK1 (P49759 whole entry): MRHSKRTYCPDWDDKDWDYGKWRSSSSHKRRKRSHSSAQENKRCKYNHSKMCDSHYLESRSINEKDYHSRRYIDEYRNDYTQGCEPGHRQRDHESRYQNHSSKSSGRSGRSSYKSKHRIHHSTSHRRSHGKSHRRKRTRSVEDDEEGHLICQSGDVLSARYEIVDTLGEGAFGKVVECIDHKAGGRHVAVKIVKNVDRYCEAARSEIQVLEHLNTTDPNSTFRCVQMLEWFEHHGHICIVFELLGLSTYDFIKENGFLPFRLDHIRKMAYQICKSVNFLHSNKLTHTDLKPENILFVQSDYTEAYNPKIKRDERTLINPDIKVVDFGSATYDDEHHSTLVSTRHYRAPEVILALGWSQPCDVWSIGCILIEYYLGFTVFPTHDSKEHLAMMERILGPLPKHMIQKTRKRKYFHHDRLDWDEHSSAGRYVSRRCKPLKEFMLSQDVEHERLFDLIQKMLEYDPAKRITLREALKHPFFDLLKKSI

[5] = molecular target: Cyclin-dependent kinase 5/CDK5 activator 1 (Homo sapiens, UniProt Q00535); assay: Inhibition of human recombinant CDK5/p25 using [gamma-33P]ATP as substrate after 30 mins by scintillation counting analysis; format: protein-complex assay; summary of the method: as §1
Sequence of Cyclin-dependent kinase 5/CDK5 activator 1 (Q00535 whole entry): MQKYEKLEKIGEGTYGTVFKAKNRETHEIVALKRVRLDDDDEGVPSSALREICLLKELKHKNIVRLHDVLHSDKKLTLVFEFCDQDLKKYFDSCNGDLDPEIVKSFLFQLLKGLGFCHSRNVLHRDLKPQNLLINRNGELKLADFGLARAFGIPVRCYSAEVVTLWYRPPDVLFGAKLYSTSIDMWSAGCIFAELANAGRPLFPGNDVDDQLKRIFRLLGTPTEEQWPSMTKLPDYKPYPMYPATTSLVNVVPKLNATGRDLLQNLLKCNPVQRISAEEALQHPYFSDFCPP
Sequence of Cyclin-dependent kinase 5/CDK5 activator 1 (Q15078 whole entry, further chain): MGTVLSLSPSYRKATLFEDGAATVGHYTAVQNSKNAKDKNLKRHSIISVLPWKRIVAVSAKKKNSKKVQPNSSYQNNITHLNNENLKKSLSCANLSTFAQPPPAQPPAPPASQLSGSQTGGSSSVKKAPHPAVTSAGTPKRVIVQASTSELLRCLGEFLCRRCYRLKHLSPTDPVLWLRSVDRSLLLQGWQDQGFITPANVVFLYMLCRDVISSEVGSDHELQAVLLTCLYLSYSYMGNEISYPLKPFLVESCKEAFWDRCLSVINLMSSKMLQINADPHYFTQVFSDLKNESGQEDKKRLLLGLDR

With `COc1ccc(Nc2ncnc3c2oc2cc(-c4ccc5c(c4)OCO5)cnc23)cc1OC` the IC50 [1] was greater than 10 µM, the IC50 [2] was greater than 10 µM and the IC50 [3] was greater than 10 µM. It also gave an IC50 [4] greater than 10 µM and an IC50 [5] greater than 10 µM.

For `Nc1ncnc2c1oc1cc(-c3ccccc3)cnc12`, the IC50 [1] was 3.1 µM, the IC50 [2] was greater than 10 µM and the IC50 [3] was greater than 10 µM. The IC50 [4] was 0.69 µM and the IC50 [5] was greater than 10 µM.

With `c1cnc2c(c1)oc1c(Nc3ccc4c(c3)OCO4)ncnc12` the IC50 [1] was greater than 10 µM, the IC50 [2] was greater than 10 µM and the IC50 [3] was greater than 10 µM. For the same compound, the IC50 [4] was greater than 10 µM and the IC50 [5] was greater than 10 µM.

With `COc1cc(Nc2ncnc3c2oc2cc(-c4ccc5c(c4)OCO5)cnc23)cc(OC)c1OC` the IC50 [1] was greater than 10 µM, the IC50 [2] was greater than 10 µM and the IC50 [3] was greater than 10 µM. The IC50 [4] was greater than 10 µM and the IC50 [5] was greater than 10 µM.

Work on `Cc1ccc(Nc2ncnc3c2oc2cc(-c4ccc5c(c4)OCO5)cnc23)cc1` yielded an IC50 [1] greater than 10 µM, an IC50 [2] greater than 10 µM and an IC50 [3] greater than 10 µM. The IC50 [4] was greater than 10 µM and the IC50 [5] was greater than 10 µM.

`Nc1ncnc2c1oc1cc(-c3cccc(Cl)c3)cnc12` showed an IC50 [1] greater than 10 µM, an IC50 [2] greater than 10 µM and an IC50 [3] greater than 10 µM. For the same compound, the IC50 [4] was 1 µM and the IC50 [5] was greater than 10 µM.

`COc1cc(Nc2ncnc3c2oc2cccnc23)cc(OC)c1` gave an IC50 [1] greater than 10 µM, an IC50 [2] greater than 10 µM and an IC50 [3] greater than 10 µM. The IC50 [4] was greater than 10 µM and the IC50 [5] was greater than 10 µM.

In the case of `Nc1ncnc2c1oc1cc(-c3ccc4c(c3)OCO4)cnc12`, the IC50 [1] is reported as 2.3 µM, the IC50 [2] is reported as greater than 10 µM and the IC50 [3] is reported as greater than 10 µM. The IC50 [4] was 0.32 µM and the IC50 [5] was greater than 10 µM.

With `Fc1cc(Br)ccc1Nc1ncnc2c1oc1cccnc12` the IC50 [1] was greater than 10 µM, the IC50 [2] was greater than 10 µM and the IC50 [3] was greater than 10 µM. The IC50 [4] was greater than 10 µM and the IC50 [5] was greater than 10 µM.

In the case of `COc1ccc(Nc2ncnc3c2oc2cccnc23)cc1OC`, the IC50 [1] is reported as greater than 10 µM, the IC50 [2] is reported as greater than 10 µM and the IC50 [3] is reported as greater than 10 µM. It also gave an IC50 [4] greater than 10 µM and an IC50 [5] greater than 10 µM.

`Fc1ccc(Nc2ncnc3c2oc2cccnc23)cc1Cl` showed an IC50 [1] greater than 10 µM, an IC50 [2] greater than 10 µM and an IC50 [3] greater than 10 µM. For the same compound, the IC50 [4] was greater than 10 µM and the IC50 [5] was greater than 10 µM.

Work on `COc1ccc(Nc2ncnc3c2oc2cccnc23)cc1` yielded an IC50 [1] greater than 10 µM, an IC50 [2] greater than 10 µM and an IC50 [3] greater than 10 µM. The IC50 [4] was greater than 10 µM and the IC50 [5] was greater than 10 µM.

Work on `COc1cc(Nc2ncnc3c2oc2cccnc23)cc(OC)c1OC` yielded an IC50 [1] greater than 10 µM, an IC50 [2] greater than 10 µM and an IC50 [3] greater than 10 µM. The IC50 [4] was greater than 10 µM and the IC50 [5] was greater than 10 µM.

With `c1nc(Nc2ccc3c(c2)OCO3)c2oc3cc(-c4ccc5c(c4)OCO5)cnc3c2n1` the IC50 [1] was greater than 10 µM, the IC50 [2] was greater than 10 µM and the IC50 [3] was greater than 10 µM. The IC50 [4] was greater than 10 µM and the IC50 [5] was greater than 10 µM.

`Clc1ccc(Nc2ncnc3c2oc2cc(-c4ccc5c(c4)OCO5)cnc23)cc1Cl` gave an IC50 [1] greater than 10 µM, an IC50 [2] greater than 10 µM and an IC50 [3] greater than 10 µM. It also gave an IC50 [4] greater than 10 µM and an IC50 [5] greater than 10 µM.

With `c1ccc(Nc2ncnc3c2oc2cc(-c4ccc5c(c4)OCO5)cnc23)cc1` the IC50 [1] was greater than 10 µM, the IC50 [2] was greater than 10 µM and the IC50 [3] was greater than 10 µM. It also gave an IC50 [4] greater than 10 µM and an IC50 [5] greater than 10 µM.

`Nc1ncnc2c1oc1cccnc12` gave an IC50 [1] greater than 10 µM, an IC50 [2] greater than 10 µM and an IC50 [3] greater than 10 µM. For the same compound, the IC50 [4] was greater than 10 µM and the IC50 [5] was greater than 10 µM.

With `C1=COc2cc(Nc3ncnc4c3oc3cccnc34)ccc2O1` the IC50 [1] was greater than 10 µM, the IC50 [2] was greater than 10 µM and the IC50 [3] was greater than 10 µM. It also gave an IC50 [4] greater than 10 µM and an IC50 [5] greater than 10 µM.

`Nc1ncnc2c1oc1cc(-c3ccc(Cl)c(Cl)c3)cnc12` showed an IC50 [1] greater than 10 µM, an IC50 [2] greater than 10 µM and an IC50 [3] greater than 10 µM. It also gave an IC50 [4] greater than 10 µM and an IC50 [5] greater than 10 µM.

For `Clc1ccc(Nc2ncnc3c2oc2cc(-c4ccc5c(c4)OCO5)cnc23)cc1`, the IC50 [1] was greater than 10 µM, the IC50 [2] was greater than 10 µM and the IC50 [3] was greater than 10 µM. The IC50 [4] was greater than 10 µM and the IC50 [5] was greater than 10 µM.

Compound `Nc1ncnc2c1oc1cc(-c3ccc(Cl)cc3Cl)cnc12` has an IC50 [1] of 0.6 µM, an IC50 [2] greater than 10 µM and an IC50 [3] greater than 10 µM. The IC50 [4] was 0.049 µM and the IC50 [5] was greater than 10 µM.

With `COc1ccc(-c2cnc3c(c2)oc2c(N)ncnc23)cc1` the IC50 [1] was greater than 10 µM, the IC50 [2] was greater than 10 µM and the IC50 [3] was greater than 10 µM. The IC50 [4] was greater than 10 µM and the IC50 [5] was greater than 10 µM.

Work on `Fc1ccc(Nc2ncnc3c2oc2cc(-c4ccc5c(c4)OCO5)cnc23)cc1Cl` yielded an IC50 [1] greater than 10 µM, an IC50 [2] greater than 10 µM and an IC50 [3] greater than 10 µM. It also gave an IC50 [4] greater than 10 µM and an IC50 [5] greater than 10 µM.

`c1ccc(Nc2ncnc3c2oc2cccnc23)cc1` gave an IC50 [1] greater than 10 µM, an IC50 [2] greater than 10 µM and an IC50 [3] greater than 10 µM. For the same compound, the IC50 [4] was greater than 10 µM and the IC50 [5] was greater than 10 µM.

Work on `COc1ccc(Nc2ncnc3c2oc2cc(-c4ccc5c(c4)OCO5)cnc23)cc1` yielded an IC50 [1] greater than 10 µM, an IC50 [2] greater than 10 µM and an IC50 [3] greater than 10 µM. For the same compound, the IC50 [4] was greater than 10 µM and the IC50 [5] was greater than 10 µM.

Compound `Cc1ccc(-c2cnc3c(c2)oc2c(N)ncnc23)cc1` has an IC50 [1] of 4.4 µM, an IC50 [2] greater than 10 µM and an IC50 [3] greater than 10 µM. The IC50 [4] was 0.61 µM and the IC50 [5] was greater than 10 µM.
